# Hep lipid drop = modulators of hepatic lipid droplet formation | AML12 mouse hepatocytes, oleate lipid droplets, BODIPY imaging | inhibition, % at 6.5 µM | 240,000 tested, 0.4% active;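 active means lipid droplet intensity inhibited by at least 50%, with more than 500 cells counted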
#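 Assay system: AML12 hepatocytes (mouse); Probe or stimulus: oleic acid at 100 µM to induce lipid droplet formation; Dosing: compound at 6.5 µM only; Schedule: compound with oleate, overnight; Detection: fluorescence imaging, 20x objective, two fields per well; Measure: % inhibition of lipid droplet signal.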
# MEKK3 PB1 HTS = MEKK3-MEK5 PB1 interaction, increase or decrease. Q99759. bead-based flow cytometry, Alexa488-MEK5 binding to MEKK3; actives lie on both sides; 0 = blocked by unlabeled MEK5, 100 = vehicle. binding response (% of control), % at 10 µM. 290,000 tested, 1.4% active. AID 1529;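 active means binding response more than 3 SD above or below the average of its plate-row segment, actives on both sides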;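 further: Alexa488 bead fluorescence after subtracting the streptavidin-only scavenger bead signal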
# Target sequence (Q99759 whole entry, looked up): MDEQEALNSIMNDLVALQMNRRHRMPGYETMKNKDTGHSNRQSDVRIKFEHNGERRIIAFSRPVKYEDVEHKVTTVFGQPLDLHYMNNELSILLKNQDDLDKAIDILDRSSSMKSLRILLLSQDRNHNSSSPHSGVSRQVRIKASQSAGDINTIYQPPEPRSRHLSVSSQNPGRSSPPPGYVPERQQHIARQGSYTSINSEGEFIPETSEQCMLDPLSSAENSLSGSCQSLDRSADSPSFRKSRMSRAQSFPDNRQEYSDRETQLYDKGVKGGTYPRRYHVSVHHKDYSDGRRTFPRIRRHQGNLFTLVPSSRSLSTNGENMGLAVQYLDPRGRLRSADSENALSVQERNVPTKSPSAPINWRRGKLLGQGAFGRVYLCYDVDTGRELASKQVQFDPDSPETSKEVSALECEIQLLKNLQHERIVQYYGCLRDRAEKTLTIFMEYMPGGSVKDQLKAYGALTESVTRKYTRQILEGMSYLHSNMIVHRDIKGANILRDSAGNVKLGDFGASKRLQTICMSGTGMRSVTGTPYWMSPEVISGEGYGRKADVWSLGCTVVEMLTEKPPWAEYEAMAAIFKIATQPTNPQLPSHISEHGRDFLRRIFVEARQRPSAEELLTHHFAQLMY
# MEKK2 mut-MEK5 = signal of MEK5 binding to mutant human MEKK2 PB1 domain. bead flow cytometry, Alexa488-MEK5 binding to MEKK2 mutant. percent response, % at 10 µM. 290,000 tested, 0.35% active; in the data active means percent response above about 24%, passing the limit was not always enough
# MEKK2wt PB1 HTS = raises or lowers MEK5 binding to wildtype human MEKK2 PB1 domain; Q9Y2U5; bead flow cytometry, Alexa488-MEK5 binding to MEKK2 WT; actives lie on both sides; binding response (% of control), % at 10 µM; 290,000 tested, 1.1% active; in the data active means binding response below about 67% or above about 130%
# The depositor's hits bear a star; nt = no result given; [ ] = dose if it differs, or a comment. Shown are actives, neighbours in structure and some others; about 2.6% of the full set was active somewhere.
SMILES,Hep lipid drop,MEKK3 PB1 HTS,MEKK2 mut-MEK5,MEKK2wt PB1 HTS
CC(O)C(NS(=O)(=O)c1ccc(Cl)cc1)C(=O)OCC(=O)c1c[nH]c2ccccc12 (stereo not drawn),0,76,-21,79
O=C(Nc1ccccc1)/C(=C\c1ccccc1)NC(=O)c1ccco1,0,97,-9,97
O=c1cc(CSc2nc3ccccc3c(=O)[nH]2)c2ccc(O)cc2o1,5,99,5,105
COc1cccc(CNC(=O)CCCn2nc(C)n3c(cc4sccc43)c2=O)c1,3,98,-2,97
CCN(C(=O)COC(=O)c1cc(-c2cccc3ccccc23)nc2ccccc12)C1CCS(=O)(=O)C1 (stereo not drawn),-1,105,4,106
CCCNC(=O)COC(=O)c1cccnc1Nc1ccccc1F,-18,100,-1,98
COc1cc(SC)ccc1C(=O)N1CCN(c2ccccc2)CC1,17,106,-11,92
O=C(O)COc1ccccc1/C=N/NC(=O)Cc1ccccc1,5,96,-7,-12*
CCc1ccc(NC(=O)C(=O)N/N=C(\C)CC(=O)Nc2ccc(OC)cc2)cc1,1,101,-1,99
CN(C)CCCN(C(=O)c1ccc(C(=O)c2ccccc2)cc1)c1nc2ccc(F)cc2s1,-10,107,14,174*
CCOc1ccc(CCNC(=O)c2nccnc2C(=O)O)cc1OCC,4,102,3,107
O=C(NNC(=O)c1cccnc1SCc1cccc([N+](=O)[O-])c1)c1ccccn1,-5,134*,-1,106
Cc1c(C)n(C)c2ccc(C(=O)NCCCN(C)C3CCCCC3)cc12,-29,101,12,145*
COc1ccc(-c2csc3ncnc(N4CCN(c5ccc(OC)cc5)CC4)c23)cc1,3,102,-3,101
COc1ccc(NC(=O)C2CC(=O)N=C(N)S2)cc1 (stereo not drawn),11,98,2,-11*
O=C(CSc1nnc(CNC(=O)c2ccccc2F)o1)NC1CCCCC1,-16,99,0,96
Cc1c(C)n(C)c2ccc(C(=O)NCCCN3CCCCC3C)cc12 (stereo not drawn),-21,108,35*,178*
COc1ccc(S(=O)(=O)N(C)c2ccc(C(=O)N3CCCCC3)cc2)cc1,-11,102,1,100
O=[N+]([O-])c1ccc(/C=C2\CCC(C3=CCCC3)=C2N2CCOCC2)cc1,2,101,2,1.0*
O=C(Nc1ccc(Cl)cc1)C1CCN(C(=O)NC2CCCCC2)CC1,nt,104,2,106
O=C(CN1C(=O)c2ccccc2S1(=O)=O)NCc1ccc(F)cc1,-6,72*[inhibitor],-6,94
COc1cc2ccccc2cc1C(=O)N(CCN(C)C)c1nc2c(OC)ccc(OC)c2s1,-7,104,24*,147*
CCNc1nc(-c2cc(C)n(Cc3ccco3)c2C)cs1,-5,79,-29,-21*
Cc1cc(C(=O)N(C)CC(=O)Nc2ccc(F)c(F)c2F)no1,-8,93,-9,90
O=C(NCc1ccc2c(c1)OCO2)c1cc(-c2ccccn2)nc2ccccc12,58*,82,-2,85
SMILES,Hep lipid drop,MEKK3 PB1 HTS,MEKK2 mut-MEK5,MEKK2wt PB1 HTS
Cc1cccc2c1-c1sc(C(=O)NCCCN3CCC(C)CC3)cc1CO2,-7,107,29*,186*
COc1cc2ccccc2cc1C(=O)N(CCN(C)C)c1nc2ccc(C)cc2s1,2,100,9,135*
Cc1ccc2sc(N(CCN(C)C)C(=O)c3ccc4ccccc4c3)nc2c1C,6,106,18,161*
Cc1cccc(NC(=O)C2CCN(S(C)(=O)=O)CC2)c1C,nt,104,1,101
Cc1ccc(NC(=O)CSc2nnc(C)c(=O)n2N)cc1,45,94,-2,98
CCN(CC)S(=O)(=O)c1ccc(OC)c(NC(=O)Cn2cnc3c2c(=O)n(C)c(=O)n3C)c1,10,95,-13,83
Cc1ccc2oc(=O)c3cc(C(=O)NCCCN4CC(C)CC(C)C4)sc3c2c1 (stereo not drawn),-43,101,13,142*
COc1cc(C2CC(=O)Oc3c(C(CCN4CCOCC4)c4ccc(N(C)C)cc4)c(OC)cc(OC)c32)cc(OC)c1OC (stereo not drawn),-2,104,4,106
N#Cc1ccccc1NC(=O)CN(Cc1ccccc1)Cc1ccccc1,-10,102,-3,96
CCn1c(C)c(C)c2cc(C(=O)NCCN3CCCCCC3)ccc21,-27,105,19,145*
C#CCOCCOCCOCCNc1nc(N2CCN(C(=O)[C@H](CCCCN)n3cc(C(N)COC(=O)C(F)(F)F)nn3)CC2)nc(N2CCN(C(=O)[C@H](CCCCN)n3cc(C(N)CC(C)C)nn3)CC2)n1 (stereo partly drawn),17,101,21,150*
COc1ccc(-c2cc(C#N)nc(N3CCN(C)CC3)n2)cc1,2,94,-3,101
COc1cccc(NC2c3ccccc3C(=O)N2Cc2ccccc2Cl)c1 (stereo not drawn),-10,95,-4,92
COc1ccccc1NC(=O)O/N=C(\N)c1ccccc1,0,81,-35,70
Cc1ccc2nc(-c3ccc(NC(=S)NCCC(C)C)cc3)sc2c1,nt,92,-2,92
CC(=O)c1cccc(OCC(O)CNCCc2ccc(Cl)cc2)c1 (stereo not drawn),-2,103,22,115
CC(=O)N1CC(C)Sc2ccc(S(=O)(=O)NC(C)c3ccccc3)cc21 (stereo not drawn),-36,80*[inhibitor],-21,64*[inhibitor]
Cc1ccc(CCNC(=O)c2cccc(NC3=NC4CS(=O)(=O)CC4S3)c2)cc1 (stereo not drawn),27,103,-2,101
CCN(CC)CCN(C(=O)c1cc2ccccc2cc1OC)c1nc2ccc(F)cc2s1,8,104,20,140*
Cc1ccc(N2CC(C(=O)Nc3nc4ccc(S(C)(=O)=O)cc4s3)CC2=O)cc1C (stereo not drawn),0,99,-1,96
NS(=O)(=O)c1ccc(Nc2ccc([N+](=O)[O-])c3nonc23)cc1,0,93,-2,89
CN(C)CCCN(C(=O)c1ccc(C(=O)c2ccccc2)cc1)c1nc2cc3c(cc2s1)OCO3,-24,109,38*,170*
CN(C)c1ccc(/C=C2\CCC/C(=C\c3ccccc3)C2=O)cc1,1,121,21,15*
CC1CC(C)CN(CCCNC(=O)c2ccc3c(c2)ncn3C2CCCC2)C1 (stereo not drawn),4,100,9,100
